# Results published in ChEMBL document CHEMBL1132156, “Synthesis and structure-activity relationships of potential anticancer agents: alkylcarbamates of 3-(9-acridinylamino)-5-hydroxymethylaniline” (J Med Chem, 1999).
# Columns and labels:
# [1] = test system: HL-60; assay: In vitro inhibition of human leukemic HL-60 cell growth in culture; type: functional, cell-based
# How it was run: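 HL-60 cells were seeded at 5×10^4 cells/mL in RPMI 1640 with 10% heat-inactivated FBS, penicillin and streptomycin, at 37 °C in 5% CO2. Cells were exposed for 72 h to six or seven drug concentrations, run in duplicate. Viability was read by XTT-tetrazolium microculture absorbance, and IC50 was derived from median-effect plot analysis.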
# [2] = test system: Mus musculus; assay: […] anticancer activity against B6D2F-1 mice bearing P388 leukemia measured by the Average survival time(day+/-SD) at an intravenous dose of 4(mg/kg).; type: functional
# How it was run: (§1)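 Male B6D2F1 mice, 8 weeks old, 20–25 g. P388/0 ascites cells (0.2 mL, ascites:saline 1.10) were implanted iv on day 0, and the tumor grew in the liver. Drug was given iv by tail vein on days 1, 3, 5, 7 and 9 (Q2Dx5), with 4–5 mice per group. Survival time was scored as 8 a.m. (0.0), 1 p.m. (0.25) or 5 p.m. (0.5) deaths. %ILS was averaged against untreated controls, and toxic deaths were counted.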
# [3] = test system: Mus musculus; assay: […] anticancer activity against B6D2F-1 mice bearing P388 leukemia measured by the average survival time(day+/-SD) at an intravenous dose of 3(mg/kg)..; type: functional; how it was run: as §1
# [4] = test system: Mus musculus; assay: […] anticancer activity against B6D2F-1 mice bearing P388 leukemia measured by the average weight change(g) after day 7 at an intravenous dose of 3(mg/kg).; type: functional
# How it was run: (§2)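 Male B6D2F1 mice (8 weeks old, 20–25 g) were implanted iv on day 0 with P388/0 ascites cells (0.2 mL; ascites:saline = 1.10). Tumor grew in the liver. Drug was given iv via the tail vein, Q2Dx5, on days 1, 3, 5, 7 and 9. Body weight was recorded on days 1, 7, 9 and 11 and reported as the average change (g).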
# [5] = test system: Mus musculus; assay: […] anticancer activity against B6D2F-1 mice bearing P388 leukemia measured by the average weight change(g) after day 7 at an intravenous dose of 4(mg/kg).; type: functional; how it was run: as §2
# [6] = test system: Mus musculus; assay: […] anticancer activity against B6D2F-1 mice bearing P388 leukemia measured by the average weight change(g) after day 9 at an intravenous dose of 4(mg/kg).; type: functional; how it was run: as §2
# [7] = test system: Mus musculus; assay: […] anticancer activity against B6D2F-1 mice bearing P388 leukemia measured by the average weight change(g) after day 11 at an intravenous dose of 4(mg/kg).; type: functional
# How it was run: (§3)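 Male B6D2F1 mice (8 weeks old, 20–25 g) were implanted iv on day 0 with P388/0 ascites cells (0.2 mL; ascites:saline 1.10), which grew in the liver. Drug was given iv via the tail vein, Q2Dx5, on days 1, 3, 5, 7 and 9. Groups had 4–5 mice. Day 1 value is mean body weight; later days are weight change.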
# [8] = test system: Mus musculus; assay: […] anticancer activity against B6D2F-1 mice bearing P388 leukemia measured by the average weight change(g) after day 11 at an intravenous dose of 3(mg/kg).; type: functional; how it was run: as §3
# [9] = test system: Mus musculus; assay: […] anticancer activity against B6D2F-1 mice bearing P388 leukemia measured by the increase in lifespan(%) at an intravenous dose of 3(mg/kg)..; type: functional; how it was run: as §1
# [10] = test system: Mus musculus; assay: […] anticancer activity against B6D2F-1 mice bearing P388 leukemia measured by the increase in lifespan(%) at an intravenous dose of 4(mg/kg).; type: functional; how it was run: as §1
# [11] = test system: Mus musculus; assay: […] anticancer activity against 5 B6D2F-1 mice bearing P388 leukemia measured by the toxicity death at an intravenous dose of 3(mg/kg)..; type: organism-based; conditions: in vivo; how it was run: as §1
# [12] = test system: Mus musculus; assay: […] anticancer activity against 5 B6D2F-1 mice bearing P388 leukemia measured by the toxicity death at an intravenous dose of 4(mg/kg).; type: organism-based; conditions: in vivo; how it was run: as §1
# [13] = test system: Mus musculus; assay: […] anticancer activity against B6D2F-1 mice bearing P388 leukemia measured by the average body weight(g) after day 1 at an intravenous dose of 3(mg/kg).
# [14] = test system: Mus musculus; assay: […] anticancer activity against B6D2F-1 mice bearing P388 leukemia measured by the average body weight(g) after day 1 at an intravenous dose of 4(mg/kg).
Compound,IC50 [1],other results
CNC(=O)c1cccc2c(Nc3cc(N)cc(CO)c3)c3cccc(C)c3nc12,93 nM,
COc1cccc2c(Nc3cc(N)cc(CO)c3)c3cccc(C(=O)NCCN(C)C)c3nc12,38 nM,
COc1cccc2c(Nc3cc(N)cc(CO)c3)c3ccccc3nc12,11 nM,
CCOC(=O)Nc1cc(CO)cc(Nc2c3cccc(OC)c3nc3c(C(=O)NC)cccc23)c1,32 nM,
CCOC(=O)Nc1cc(CO)cc(Nc2c3ccccc3nc3c(C(=O)NC)cccc23)c1,88 nM,
CCOC(=O)Nc1cc(CO)cc(Nc2c3ccccc3nc3c(Cl)cccc23)c1,67 nM,
CN(C)CCNC(=O)c1cccc2c(Nc3cc(N)cc(CO)c3)c3ccccc3nc12,130 nM,
CCOC(=O)Nc1cc(CO)cc(Nc2c3cccc(OC)c3nc3c(C(=O)NCCN(C)C)cccc23)c1,9.7 nM,
O=C(Nc1cc(CO)cc(Nc2c3ccccc3nc3ccccc23)c1)Oc1ccccc1,161 nM,
CCOC(=O)Nc1cc(CO)cc(Nc2c3ccccc3nc3c([N+](=O)[O-])cccc23)c1,3800 nM,
Cc1cccc2c(Nc3cc(N)cc(CO)c3)c3ccccc3nc12,7.6 nM,
CCCOC(=O)Nc1cc(CO)cc(Nc2c3ccccc3nc3ccccc23)c1,8 nM,
CCOC(=O)Nc1cc(CO)cc(Nc2c3ccccc3nc3c(C)cccc23)c1,4.7 nM,
CCOC(=O)Nc1cc(CO)cc(Nc2c3cccc(C)c3nc3c(C(=O)NC)cccc23)c1,11 nM,
COc1cccc2c1C(=O)c1c(O)c3c(c(O)c1C2=O)C[C@@](O)(C(=O)CO)C[C@@H]3O[C@H]1C[C@H](N)[C@H](O)[C@H](C)O1 [DOXORUBICIN],,Average survival [2]: 27.4 days; Average survival [3]: 14.2 days; Average weight change [4]: -0.4 g; Average weight change [5]: -1.4 g; Average weight change [6]: -1.6 g; Average weight change [7]: -3.2 g; Average weight change [8]: -3.6 g; Increase in life-span [9]: 122%; Increase in life-span [10]: 328%; Toxicity related death [11]: 0; Toxicity related death [12]: 0; Body weight [13]: 23 g; Body weight [14]: 23.6 g
